In data set [1] the target is T1, Dual specificity tyrosine-phosphorylation-regulated kinase 1A (Homo sapiens, UniProt Q13627). The following applies: 3 uM.
In data set [2] the target is Voltage-gated inwardly rectifying potassium channel KCNH2 (Homo sapiens, UniProt Q12809). The experiment in a line: Inhibition of human ERG.
In data set [3] the test system is CAL-51. The data set can be described thus: Antiproliferative activity against human CAL51 cells xenografted in SCID mouse assessed as tumor growth inhibition at 10 mg/kg, iv administered every 3 days for 16 days relative to control. Type of data set: functional. The following applies: CAL-51, iv, read-out: TGI. Summed up: (§1)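 Mice bearing tumors of about 125 mm3 randomized (n = 8−10/group) and given compound intravenously at the listed doses and schedules. Tumors measured twice weekly by digital caliper on long and short axes; volume = width² × length/2.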

A short description of data set [4]: Metabolic stability in human liver S9 fraction assessed as percent of compound remaining after 60 mins. Type of data set: ADME, tissue-based. The following applies: read-out: Stability.
Data set [5] deals with Mus musculus. The data set can be described thus: Toxicity in SCID mouse xenografted with human CAL51 cells assessed as loss in body weight at 20 mg/kg, iv administered every 7 days for 16 days relative to control. Type of data set: organism-based. The following applies: in vivo.
For data set [6], the target named is T2, Dual specificity tyrosine-phosphorylation-regulated kinase 3 (Homo sapiens, UniProt O43781).
T2 sequence (O43781 whole entry): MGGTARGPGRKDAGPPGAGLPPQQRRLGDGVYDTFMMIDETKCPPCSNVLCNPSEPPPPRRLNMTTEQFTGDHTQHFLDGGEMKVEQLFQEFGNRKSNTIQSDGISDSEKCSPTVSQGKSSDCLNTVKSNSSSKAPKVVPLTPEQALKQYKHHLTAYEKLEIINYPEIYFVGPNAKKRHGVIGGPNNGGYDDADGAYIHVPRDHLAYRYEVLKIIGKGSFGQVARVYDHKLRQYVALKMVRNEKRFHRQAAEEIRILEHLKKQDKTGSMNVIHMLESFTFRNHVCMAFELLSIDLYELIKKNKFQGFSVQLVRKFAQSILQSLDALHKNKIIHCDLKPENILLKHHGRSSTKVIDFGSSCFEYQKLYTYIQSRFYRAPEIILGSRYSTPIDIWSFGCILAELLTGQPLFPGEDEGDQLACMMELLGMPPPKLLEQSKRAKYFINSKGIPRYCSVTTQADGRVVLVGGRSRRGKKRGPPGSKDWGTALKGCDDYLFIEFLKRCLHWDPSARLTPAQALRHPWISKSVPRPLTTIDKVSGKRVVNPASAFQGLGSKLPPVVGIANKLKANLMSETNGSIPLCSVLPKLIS
The experiment in a line: Inhibition of human full length recombinant GST-tagged DYRK3 expressed in baculovirus by Z'-LYTE assay.

Data set [7] addresses T1, Dual specificity tyrosine-phosphorylation-regulated kinase 1A. The experiment in a line: Inhibition of human full length GST-tagged DYRK1A expressed in baculovirus by Z'-LYTE assay.
Data set [8] has as its target T3, Phosphorylase b kinase gamma catalytic chain, skeletal muscle/heart isoform (Homo sapiens, UniProt Q16816). The following applies: 3 uM.
Target sequence in this assay (Q16816 whole entry, looked up, canonical isoform): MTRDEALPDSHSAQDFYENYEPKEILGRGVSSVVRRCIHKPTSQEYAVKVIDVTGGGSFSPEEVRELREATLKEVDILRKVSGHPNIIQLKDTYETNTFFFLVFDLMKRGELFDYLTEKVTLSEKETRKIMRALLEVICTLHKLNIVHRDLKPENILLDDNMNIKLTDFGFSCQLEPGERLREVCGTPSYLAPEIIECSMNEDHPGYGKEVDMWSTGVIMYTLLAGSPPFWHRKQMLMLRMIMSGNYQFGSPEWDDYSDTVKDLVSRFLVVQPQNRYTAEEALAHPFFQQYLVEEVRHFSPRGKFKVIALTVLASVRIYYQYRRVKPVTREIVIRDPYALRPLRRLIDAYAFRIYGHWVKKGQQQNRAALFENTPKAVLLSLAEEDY
A short description of data set [9]: Clearance in SCID mouse at 5 mg/kg, iv. Particulars: in vivo. Type of data set: ADME, organism-based.
The target in data set [10] is Dual specificity protein kinase CLK2 (Homo sapiens) (UniProt P49760). Particulars: 3 uM.
In data set [11] the target is T4, Phosphatidylinositol 5-phosphate 4-kinase type-2 gamma (Homo sapiens) (UniProt Q8TBX8).
T4 sequence (whole entry): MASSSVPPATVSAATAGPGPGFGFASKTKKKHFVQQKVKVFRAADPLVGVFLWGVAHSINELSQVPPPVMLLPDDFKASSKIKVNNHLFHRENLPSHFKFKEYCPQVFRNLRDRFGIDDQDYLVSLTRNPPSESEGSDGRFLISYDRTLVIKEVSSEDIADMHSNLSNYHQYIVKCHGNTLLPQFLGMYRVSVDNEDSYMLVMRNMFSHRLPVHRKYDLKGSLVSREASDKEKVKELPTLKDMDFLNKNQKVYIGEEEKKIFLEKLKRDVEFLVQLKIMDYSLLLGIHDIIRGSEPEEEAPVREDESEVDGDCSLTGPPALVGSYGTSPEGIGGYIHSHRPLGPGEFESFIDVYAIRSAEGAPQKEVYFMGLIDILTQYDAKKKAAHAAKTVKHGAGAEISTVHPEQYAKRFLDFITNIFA
The experiment in a line: Binding affinity to PIP4K2C in human HCT116 cell lysate at 3 uM after 1 hr by LC-MS/MS analysis. The procedure, abridged: (§2)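 ActivX KiNative cellular kinase profiling. HCT-116 cells were grown in RPMI-1640 with 10% FBS and exposed to compound at 3 μM for 1 h, with DMSO-only controls. Cells were then washed with ice-cold PBS, scraped, pelleted and stored at −80 °C. Kinase binding was reported as percent occupancy relative to the untreated controls.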

Data set [12] in a line: Mean residence time in rat at 2 mg/kg, iv. Particulars: in vivo. It counts as ADME, organism-based.
Data set [13] in a line: Metabolic stability in rat liver S9 fraction assessed as percent of compound remaining after 60 mins. It counts as ADME, tissue-based. Particulars: read-out: Stability.
For data set [14], the system named is CAL-51. The data set can be described thus: Antiproliferative activity against human CAL51 cells xenografted in SCID mouse assessed as tumor growth inhibition at 20 mg/kg, iv administered every 7 days for 16 days relative to control. It counts as functional. The following applies: CAL-51, iv, read-out: TGI. The procedure, abridged: as §1
For orientation: A xenograft is tissue or cells of one species grown in another, often human tumour cells in immunodeficient mice.

The subject of data set [15] is CAL-51. The data set can be described thus: Antiproliferative activity against human CAL51 cells xenografted in SCID mouse assessed as tumor growth inhibition at 20 mg/kg, iv administered every 3 days for 16 days relative to control. Type of data set: functional. The following applies: CAL-51, iv, read-out: TGI. The procedure, abridged: as §1
The test system of the next data set is MDA-MB-361. The data set can be described thus: Antiproliferative activity against human MDA-MB-361 cells after 3 days by CellTiter-Glo assay. Type of data set: cell-based. The following applies: mda-mb-361, 72 h. Summed up:
(§3)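 Cell lines kept in vendor-recommended growth media; 3-day compound exposure, then CellTiter-Glo luminescence read. Percent inhibition per concentration normalized to DMSO control, triplicate wells.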
(ATP-based viability assays read luminescence as a measure of living cells.)

A short description of data set [16]: Clearance in rat at 2 mg/kg, iv. It counts as ADME, organism-based. The following applies: in vivo.
Another data set deals with ZR-75-30. The experiment in a line: Antiproliferative activity against human ZR75-30 cells after 3 days by CellTiter-Glo assay. Type of data set: cell-based. Particulars: zr-75-30, 72 h. The procedure, abridged: as §3
Data set [17] concerns the target T5, c-Jun N-terminal kinase, JNK (Homo sapiens, UniProt P45983+P53779+P45984). The experiment in a line: Inhibition of JNK1/JNK2/JNK3 in human HCT116 cell lysate after 1 hr by LC-MS/MS analysis relative to control.
In data set [18] the target is T5, c-Jun N-terminal kinase, JNK. The data set can be described thus: Binding affinity to JNK1/JNK2/JNK3 in human HCT116 cell lysate at 3 uM after 1 hr by LC-MS/MS analysis. Summed up:
as §2

The test system of a further data set is MDA-MB-468. The experiment in a line: Antiproliferative activity against human MDA-MB-468 cells after 3 days by CellTiter-Glo assay. Type of data set: functional, cell-based. Summed up:
as §3

For data set [19], the target named is T3, Phosphorylase b kinase gamma catalytic chain, skeletal muscle/heart isoform. The data set can be described thus: Inhibition of full length human GST-tagged PHKG1 expressed in baculovirus by Z'-LYTE assay.
Target sequence in this assay (Q16816 whole entry, canonical isoform): as the sequence (Q16816 whole entry, looked up, canonical isoform) above
Data set [20] has as its system Mus musculus. The data set can be described thus: Toxicity in SCID mouse xenografted with human CAL51 cells assessed as loss in body weight at 20 mg/kg, iv administered every 3 days for 16 days relative to control. It counts as organism-based. The following applies: in vivo.

Each structure is given as a SMILES string. Calls of active or inactive are those of the source. The rule behind the calls is not given here.

Sequence of Dual specificity protein kinase CLK2 (Homo sapiens) (P49760 whole entry, looked up): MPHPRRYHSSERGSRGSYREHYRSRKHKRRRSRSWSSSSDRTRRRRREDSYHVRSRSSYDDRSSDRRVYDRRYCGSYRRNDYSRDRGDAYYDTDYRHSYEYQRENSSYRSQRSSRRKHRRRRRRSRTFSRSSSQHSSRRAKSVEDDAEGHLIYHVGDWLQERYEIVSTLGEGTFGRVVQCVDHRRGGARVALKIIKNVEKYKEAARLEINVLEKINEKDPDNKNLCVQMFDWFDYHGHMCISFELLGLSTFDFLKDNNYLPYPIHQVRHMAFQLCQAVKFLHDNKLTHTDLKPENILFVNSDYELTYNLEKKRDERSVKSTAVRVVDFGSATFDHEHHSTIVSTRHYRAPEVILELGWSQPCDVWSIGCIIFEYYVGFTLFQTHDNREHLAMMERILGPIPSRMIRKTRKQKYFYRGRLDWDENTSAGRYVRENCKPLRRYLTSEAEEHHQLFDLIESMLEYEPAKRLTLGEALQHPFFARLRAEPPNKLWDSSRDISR
Sequence of Voltage-gated inwardly rectifying potassium channel KCNH2 (Q12809 whole entry): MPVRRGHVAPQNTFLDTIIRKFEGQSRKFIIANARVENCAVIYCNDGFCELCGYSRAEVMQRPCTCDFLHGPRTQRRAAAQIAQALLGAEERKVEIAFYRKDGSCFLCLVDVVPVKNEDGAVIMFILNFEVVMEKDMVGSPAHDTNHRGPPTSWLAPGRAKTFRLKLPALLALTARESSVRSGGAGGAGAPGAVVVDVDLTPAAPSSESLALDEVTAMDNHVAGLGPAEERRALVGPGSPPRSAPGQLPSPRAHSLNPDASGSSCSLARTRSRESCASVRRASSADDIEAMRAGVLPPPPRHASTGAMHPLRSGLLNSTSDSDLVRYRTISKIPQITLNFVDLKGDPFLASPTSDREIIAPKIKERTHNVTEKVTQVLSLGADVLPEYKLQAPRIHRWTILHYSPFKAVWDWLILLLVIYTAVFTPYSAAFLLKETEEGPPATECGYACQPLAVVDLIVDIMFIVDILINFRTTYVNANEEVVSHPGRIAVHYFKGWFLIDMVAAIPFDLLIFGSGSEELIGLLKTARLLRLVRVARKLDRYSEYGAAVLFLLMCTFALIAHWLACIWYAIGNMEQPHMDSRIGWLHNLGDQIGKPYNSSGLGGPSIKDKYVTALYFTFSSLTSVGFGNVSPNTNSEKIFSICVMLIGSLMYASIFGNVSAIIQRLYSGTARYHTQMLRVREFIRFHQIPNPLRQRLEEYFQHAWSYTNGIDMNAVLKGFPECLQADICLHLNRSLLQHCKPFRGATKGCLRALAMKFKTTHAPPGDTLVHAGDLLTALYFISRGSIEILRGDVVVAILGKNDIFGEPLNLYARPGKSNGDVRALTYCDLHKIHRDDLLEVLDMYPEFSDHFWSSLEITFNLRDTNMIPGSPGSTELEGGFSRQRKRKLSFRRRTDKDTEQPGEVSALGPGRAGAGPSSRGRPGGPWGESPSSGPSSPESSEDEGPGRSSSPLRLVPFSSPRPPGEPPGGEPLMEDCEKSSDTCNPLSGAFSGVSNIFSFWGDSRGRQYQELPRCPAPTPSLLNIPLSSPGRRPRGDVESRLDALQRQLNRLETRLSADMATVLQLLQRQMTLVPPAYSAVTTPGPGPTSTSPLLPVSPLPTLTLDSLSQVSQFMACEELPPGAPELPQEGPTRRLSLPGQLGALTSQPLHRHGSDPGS

As to `CNC(=O)c1ccc(Nc2nc(OC3CCCC3)c3c(-c4ccc5nc(C)oc5c4)c[nH]c3n2)c(OC)c1`, the inhibition in data set [1], in [8] and in [10] was greater than 80% in each case. Further, the IC50 (as a rule, the concentration at which inhibition is half-maximal) in [2] was greater than 33000 nM; in data set [6], 99 nM; in [7] it was 104 nM; in data set [17], 680 nM; in data set [19] it was 136 nM. The inhibition in vivo at 10 mg/kg with CAL-51 [3] came out at 71%. Moreover, the remaining at 1 h was 91% in data set [4] and 98% in [13]. The Activity entry is “Non-Toxic” in the data set on Mus musculus [5]; greater than 75% in data set [11]; “Non-Toxic” with MDA-MB-361; “Non-Toxic” with ZR-75-30; greater than 75% in [18]; 17% with Mus musculus [20]. The clearance (usually the volume of plasma or blood freed of the substance per unit of time) is 8.48 mL/min/kg in [9] and 9.3 mL/min/kg in data set [16]. Besides, the MRT (in general, a mean duration of stay, worked out from the concentration-time curve) in data set [12] was found to be 4.1 h. Further, the inhibition in vivo at 20 mg/kg was 70% in the data set with CAL-51 [14] and 71% in the data set on CAL-51 [15]. Moreover, the result in the data set on MDA-MB-468 was Active.

Values taken from ChEMBL document CHEMBL4028873, “The Discovery of a Dual TTK Protein Kinase/CDC2-Like Kinase (CLK2) Inhibitor for the Treatment of Triple Negative Breast Cancer Initiated from a Phenotypic Screen” (J Med Chem, 2017).
